Source: PubChem BioAssay AID463073 (The Scripps Research Institute Molecular Screening Center, 2010)
Hit rate of the full screen: of about 2,000 compounds, about 10 (0.5%) were called active.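 Rule for the calls: active = inhibition above 30%; inactive = the rest.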 The list comes from a sample in which actives are over-represented; it also holds similar structures and randomly drawn compounds.

molecular target: Protein-arginine deiminase type-4 (Homo sapiens) (UniProt Q9UM07); assay: human PAD4 inhibitors, primary screen, biochemical, fluorescence polarization (AID 463073); details: recombinant PAD4, RFA probe fluorescence polarization; at 5 µM; active compounds read high;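 note: 0% = PAD4 with DMSO and 100% = wells lacking PAD4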
How it was run: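 System: recombinant PAD4. Amount: PAD4 at 2 µM in dispensed buffer, before additions. Doses: single 5 µM final compound concentration. Timing: 30 min 25 °C preincubation, 5 h 37 °C labeling. Benchmarks: wells lacking PAD4 as full-inhibition control. Repeats: single well per compound. Measured by: FP, ex 525 nm, em 598 nm.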

Chain of Protein-arginine deiminase type-4 (Homo sapiens) (Q9UM07 whole entry, looked up): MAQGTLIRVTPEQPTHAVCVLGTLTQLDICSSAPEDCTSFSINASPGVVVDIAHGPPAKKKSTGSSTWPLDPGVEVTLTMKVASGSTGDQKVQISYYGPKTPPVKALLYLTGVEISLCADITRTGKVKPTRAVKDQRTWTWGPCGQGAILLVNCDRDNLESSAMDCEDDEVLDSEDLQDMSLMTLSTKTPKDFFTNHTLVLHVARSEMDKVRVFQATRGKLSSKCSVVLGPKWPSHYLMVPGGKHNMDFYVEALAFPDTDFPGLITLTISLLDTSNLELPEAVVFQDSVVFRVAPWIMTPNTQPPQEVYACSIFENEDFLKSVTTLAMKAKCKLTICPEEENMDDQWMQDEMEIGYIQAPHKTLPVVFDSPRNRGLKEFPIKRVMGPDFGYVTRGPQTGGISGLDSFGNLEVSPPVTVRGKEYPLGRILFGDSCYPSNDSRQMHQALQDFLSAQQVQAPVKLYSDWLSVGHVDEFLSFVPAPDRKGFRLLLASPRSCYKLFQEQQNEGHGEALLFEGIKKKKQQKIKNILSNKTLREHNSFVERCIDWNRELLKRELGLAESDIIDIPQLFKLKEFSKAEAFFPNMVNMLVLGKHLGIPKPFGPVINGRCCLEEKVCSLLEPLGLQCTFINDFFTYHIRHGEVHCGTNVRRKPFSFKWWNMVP

inhibition, inactive:
CCOC(=O)c1cnc2ccccc2c1NCCO 1.39%
COc1ccc(-c2nc(C)c(C(C)=O)n2O)cc1OC 2.19%
C[N+](C)(C)CCCC(=O)c1ccc2c(c1)OCO2 3.91%
Cc1ccccc1NC(=O)C1c2ccccc2Oc2ccccc21 -0.73%
COc1cccc(OC)c1C(=O)NCCSC1CCCCC1 -2.94%
CC(C)Cc1cc(C(=O)N2CCC(N3CCC(C(=O)N4CCCC4)CC3)CC2)n[nH]1 1.19%
OCC1CCN(Cc2cn(Cc3ccccc3)nc2-c2cc3ccccc3o2)CC1 -3.81%
CCOc1cccc(N2C(=O)CC(N(CCc3ccc(OC)c(OC)c3)C(=O)CC)C2=O)c1 (stereo not given) 4.11%
COc1ccc(NC(=S)N2CCN(CCN3C(=O)c4cccc5cccc(c45)C3=O)CC2)cc1 2.54%
CC(C)NS(=O)(=O)c1ccc(OCC(=O)Nc2cccc(F)c2)cc1 2.86%
COc1ccc(NS(=O)(=O)c2ccc(N)cc2)nn1 0.73%
COc1ccc(CCNC(=O)CC(c2ccccc2)c2cccc(C)c2O)cc1OC (stereo not given) 1.59%
COCCOC(=O)C1=C(N)OC2=C(C(=O)CCC2)C1c1cccnc1 (stereo not given) 1.53%
Cc1ccnc(NS(=O)(=O)c2ccc(N)cc2)n1 1.25%
CCOC(=O)C1=C2c3ccc4ccccc4c3CC(C)(C)N2C(=O)C1=O 4.17%
CC(NC(=O)OCc1ccccc1)C(=O)N1CC(O)CC1C(=O)O (stereo not given) 6.64%
CCOC(=O)C1NN=C(C(=O)c2ccccc2)C1c1ccc(Cl)cc1 (stereo not given) 1.88%
COC(=O)C1=NN(C(=O)c2cccc(Br)c2)C(O)(c2ccc(Cl)cc2)C1 (stereo not given) -1.03%
Cc1[nH]c2ccccc2c1C(=O)CN1CCCC1 -1.81%
CCNCCC(CCC(C)C)c1ccc2c(c1)OCO2 (stereo not given) 2.15%
COc1cc(NC(=S)NN2CCN(C)CC2)cc(OC)c1OC -5.47%
CC(=O)N1CCN(c2ccc(OC[C@H]3CO[C@](Cn4ccnc4)(c4ccc(Cl)cc4Cl)O3)cc2)CC1 6.45%
COc1ccc(C(=O)[C@H]2[C@H]3C(=O)N(c4ccccc4)C(=O)[C@H]3C3C=CC=NN32)cc1 (stereo not given in full) 2.34%
COc1cc(=O)n(C)c2ccccc12 0.98%
CC(=O)C1=C(O)C(=O)OC1c1ccc(C)cc1 (stereo not given) 3.6%
